# In ChEMBL document CHEMBL3621153, “Structure-Based Design of GNE-495, a Potent and Selective MAP4K4 Inhibitor with Efficacy in Retinal Angiogenesis” (ACS Med Chem Lett, 2015):
# Calls of active or inactive are those of the source. The calls are words filed in the database; no cut-off is given here.
# Experiments:
# [1] = molecular target: T1, Mitogen-activated protein kinase kinase kinase kinase 4 (Homo sapiens, UniProt O95819); experiment: Inhibition of MAP4K4 (unknown origin) by Z'LYTE assay
# [2] = Clearance in rat liver microsomes assessed as compound remaining incubated for 1 hr by LC-MS/MS method; assay type: ADME
# Procedure, shortened: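 Compounds incubated with rat liver microsomes for 1 h; percent parent remaining quantified by LC–MS/MS.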
# [3] = Ratio of drug level in brain to plasma in rat administered as cassette dosing; assay type: ADME, organism-based; settings: read-out: BPR
# Procedure, shortened: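 Brain-to-plasma ratio determined in rats after IV cassette dosing.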
# [4] = molecular target: T1, Mitogen-activated protein kinase kinase kinase kinase 4; experiment: Inhibition of MAP4K4 (unknown origin) by LC3K method
# Procedure, shortened: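 Kinase activity read on a Caliper LabChip 3000 platform, with IC50 values derived from that read-out.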
# [5] = test system: HUVEC; experiment: Anti-angiogenesis activity in HUVEC assessed as inhibition of cell migration; assay type: functional, cell-based; settings: Homo sapiens
# [6] = Apparent permeability in MDCK cells at 10 uM incubated over 60 mins; assay type: ADME, cell-based, Canis lupus familiaris; settings: dog
# Procedure, shortened: (§1)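 MDCK cells exposed to test compound at 10 μM over 60 min. Apparent permeability (Papp) measured. Efflux ratio derived from apical–basolateral versus basolateral–apical flux rates.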
# [7] = Efflux ratio in MDCK cells at 10 uM incubated over 60 mins; assay type: ADME, cell-based, Canis lupus familiaris; settings: dog; procedure, shortened: as §1
# [8] = Clearance in human liver microsomes assessed as compound remaining incubated for 1 hr by LC-MS/MS method; assay type: ADME
# [9] = Clearance in mouse liver microsomes assessed as compound remaining incubated for 1 hr by LC-MS/MS method; assay type: ADME
# [10] = test system: Mus musculus; experiment: Drug level in neonatal mouse pups assessed as time duration for sustained drug exposure at 25 and 50 mg/kg, ip; assay type: ADME, organism-based; settings: in vivo
# Procedure, shortened: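 Neonatal mouse pups given 25 or 50 mg/kg intraperitoneally. Plasma exposure followed over 24 h post-dose.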
# [11] = test system: Mus musculus; experiment: Anti-angiogenesis activity in neonatal mouse pups assessed as delay in retinal vascular outgrowth dosed intraperitoneally daily form P1 to P5 days by isolectin -B4 staining; assay type: functional, organism-based
# Procedure, shortened: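 Newborn mice dosed IP daily with vehicle or 100 mg/kg from P1 to P5. Retinas flat-mounted at P6 and stained with isolectin-B4. Avascular area normalized to total retina, one value per retina. Mann–Whitney unpaired test.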
# [12] = Protein binding in mouse plasma; assay type: ADME, cell-free; settings: read-out: PPB (converted)
# [13] = Protein binding in rat plasma; assay type: ADME, cell-free; settings: read-out: PPB (converted)
# [14] = Clearance in mouse at 1 mg/kg, iv; assay type: ADME, organism-based; settings: in vivo
# Procedure, shortened: (§2)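 Single IV bolus of 1 mg/kg given as a solution in 10% EtOH, 30% PEG400, 60% 50 mM citrate, pH 3.0, in mouse, rat or dog. Three animals per group; mean values reported.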
# [15] = Half life in mouse at 1 mg/kg, iv; assay type: ADME, organism-based; settings: in vivo; procedure, shortened: as §2
# [16] = Cmax in mouse at 1 mg/kg, iv; assay type: ADME, organism-based; design: dose 1 mg/kg, route intravenous; settings: in vivo; procedure, shortened: as §2
# [17] = test system: Mus musculus; experiment: Volume of distribution in mouse at 5 mg/kg, po; assay type: ADME, organism-based; settings: in vivo
# [18] = AUC (infinity) in mouse at 5 mg/kg, po; assay type: ADME, organism-based; design: dose 5 mg/kg, time infinity, route oral; settings: in vivo
# [19] = Cmax in mouse at 5 mg/kg, po; assay type: ADME, organism-based; design: dose 5 mg/kg, route oral; settings: in vivo
# Procedure, shortened: (§3)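 Oral dose of 5 mg/kg given as a suspension in 0.5% (w/v) methylcellulose/0.2% (w/v) Tween 80 in sterile water, in mouse, rat or dog. Three animals per group; means reported. Bioavailability derived against a 1 mg/kg IV bolus.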
# [20] = Tmax in mouse at 5 mg/kg, po; assay type: ADME, organism-based; settings: in vivo; procedure, shortened: as §3
# [21] = Oral bioavailability in mouse at 5 mg/kg; assay type: ADME, organism-based; settings: in vivo; procedure, shortened: as §3
# [22] = test system: Brain; experiment: Free drug concentration in mouse brain; assay type: ADME, tissue-based; settings: in vivo
# Procedure, shortened: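 Unbound drug concentration in brain measured in mice at the 1 h time point of the cross-species PK study.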
# [23] = Clearance in rat at 1 mg/kg, iv; assay type: ADME, organism-based; settings: in vivo; procedure, shortened: as §2
# [24] = Half life in rat at 1 mg/kg, iv; assay type: ADME, organism-based; settings: in vivo; procedure, shortened: as §2
# [25] = Cmax in rat at 1 mg/kg, iv; assay type: ADME, organism-based; design: dose 1 mg/kg, route intravenous; settings: in vivo; procedure, shortened: as §2
# [26] = test system: Rattus norvegicus; experiment: Volume of distribution in rat at 5 mg/kg, po; assay type: ADME, organism-based; settings: in vivo
# [27] = AUC (infinity) in rat at 5 mg/kg, po; assay type: ADME, organism-based; design: dose 5 mg/kg, time infinity, route oral; settings: in vivo
# [28] = Cmax in rat at 5 mg/kg, po; assay type: ADME, organism-based; design: dose 5 mg/kg, route oral; settings: in vivo; procedure, shortened: as §3
# [29] = Tmax in rat at 5 mg/kg, po; assay type: ADME, organism-based; settings: in vivo; procedure, shortened: as §3
# [30] = Oral bioavailability in rat at 5 mg/kg; assay type: ADME, organism-based; settings: in vivo; procedure, shortened: as §3
# [31] = Half life in dog at 1 mg/kg, iv; assay type: ADME, organism-based, Canis lupus familiaris; settings: in vivo; procedure, shortened: as §2
# [32] = Cmax in dog at 1 mg/kg, iv; assay type: ADME, organism-based, Canis lupus familiaris; design: dose 1 mg/kg, route intravenous; settings: in vivo; procedure, shortened: as §2
# [33] = test system: Canis familiaris; experiment: Volume of distribution in dog at 5 mg/kg, po; assay type: ADME, organism-based, Canis lupus familiaris; settings: in vivo
# [34] = test system: Canis familiaris; experiment: AUC (infinity) in dog at 5 mg/kg, po; assay type: ADME, organism-based, Canis lupus familiaris; design: dose 5 mg/kg, time infinity, route oral; settings: in vivo
# [35] = Cmax in dog at 5 mg/kg, po; assay type: ADME, organism-based, Canis lupus familiaris; design: dose 5 mg/kg, route oral; settings: in vivo; procedure, shortened: as §3
# [36] = Tmax in dog at 5 mg/kg, po; assay type: ADME, organism-based, Canis lupus familiaris; settings: in vivo; procedure, shortened: as §3
# [37] = test system: Canis familiaris; experiment: Oral bioavailability in dog at 5 mg/kg; assay type: ADME, organism-based, Canis lupus familiaris; settings: in vivo; procedure, shortened: as §3
# [38] = test system: Mus musculus; experiment: Anti-angiogenesis activity in neonatal mouse pups assessed as induction of abnormal retinal vascular morphology at 100 mg/kg, ip dosed daily form P1 to P6 days by isolectin -B4 staining
# T1 sequence (O95819 whole entry): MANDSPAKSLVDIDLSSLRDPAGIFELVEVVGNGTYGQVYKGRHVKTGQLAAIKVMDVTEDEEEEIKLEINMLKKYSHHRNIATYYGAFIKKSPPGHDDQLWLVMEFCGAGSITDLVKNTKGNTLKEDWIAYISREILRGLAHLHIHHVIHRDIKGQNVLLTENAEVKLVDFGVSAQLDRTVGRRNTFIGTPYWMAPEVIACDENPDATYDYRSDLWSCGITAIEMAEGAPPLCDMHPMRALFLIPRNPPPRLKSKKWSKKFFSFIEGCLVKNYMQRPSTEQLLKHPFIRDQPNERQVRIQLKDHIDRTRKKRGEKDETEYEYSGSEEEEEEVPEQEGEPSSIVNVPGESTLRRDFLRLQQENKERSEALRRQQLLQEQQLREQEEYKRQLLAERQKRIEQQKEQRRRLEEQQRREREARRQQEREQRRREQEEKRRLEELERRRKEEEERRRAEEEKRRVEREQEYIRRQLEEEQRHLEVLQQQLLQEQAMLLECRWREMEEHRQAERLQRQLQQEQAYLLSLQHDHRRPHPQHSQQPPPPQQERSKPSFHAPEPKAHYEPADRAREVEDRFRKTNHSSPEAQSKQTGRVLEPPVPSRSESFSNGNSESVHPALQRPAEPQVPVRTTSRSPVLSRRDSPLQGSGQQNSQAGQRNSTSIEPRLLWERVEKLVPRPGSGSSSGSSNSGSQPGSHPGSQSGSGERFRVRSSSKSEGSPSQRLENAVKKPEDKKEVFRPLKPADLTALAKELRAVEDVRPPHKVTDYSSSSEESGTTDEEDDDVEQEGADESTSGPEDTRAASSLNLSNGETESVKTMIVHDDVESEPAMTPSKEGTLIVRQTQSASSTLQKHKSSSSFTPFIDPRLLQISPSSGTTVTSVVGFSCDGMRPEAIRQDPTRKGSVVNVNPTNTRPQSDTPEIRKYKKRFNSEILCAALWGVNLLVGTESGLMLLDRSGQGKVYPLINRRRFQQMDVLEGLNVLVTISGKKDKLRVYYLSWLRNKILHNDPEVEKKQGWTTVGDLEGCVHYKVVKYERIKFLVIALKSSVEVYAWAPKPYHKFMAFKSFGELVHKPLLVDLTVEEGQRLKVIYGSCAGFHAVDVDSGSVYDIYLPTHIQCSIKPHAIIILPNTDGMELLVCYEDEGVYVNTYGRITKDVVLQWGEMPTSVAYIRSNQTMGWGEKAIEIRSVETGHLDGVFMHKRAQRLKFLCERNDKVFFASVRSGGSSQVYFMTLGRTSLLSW
structure (smiles),measurement,setting,value
N#CCNC(=O)c1cnc(N)c2cc(-c3cccc(F)c3)ccc12,IC50,[1],46 nM
same,CLhep predicted,[2],23 mL/min/kg
same,Kp,[3],0.12
CC(=O)N1CC(NC(=O)c2cnc(N)c3cc(-c4cccc(F)c4)ccc23)C1,IC50,[1],32 nM
same,CLhep predicted,[2],9 mL/min/kg
CNC(=O)N1CC(NC(=O)c2cnc(N)c3cc(-c4cccc(F)c4)ccc23)C1,CLhep predicted,[2],12.7 mL/min/kg
Nc1ncc(C(=O)NC2CC2)c2ccc(-c3cccc(F)c3)cc12,IC50,[4],16 nM
same,CLhep predicted,[2],28 mL/min/kg
Nc1ncc(C(=O)N[C@H]2C[C@@H](O)C2)c2ccc(-c3cccc(F)c3)nc12,IC50,[1],3.7 nM
same,IC50,[5],215 nM
same,"Papp at 1 h, 10 µM",[6],10.1 ×10⁻⁶ cm/s
same,"efflux ratio at 1 h, 10 µM",[7],0.83
same,CLhep predicted,[8],6 mL/min/kg
same,CLhep predicted,[9],61 mL/min/kg
Nc1ncc(C(=O)NC2CN(C(=O)C3CC3)C2)c2ccc(-c3cccc(F)c3)nc12,IC50,[1],3.7 nM
same,IC50,[5],57 nM
same,"Papp at 1 h, 10 µM",[6],7.3 ×10⁻⁶ cm/s
same,"efflux ratio at 1 h, 10 µM",[7],2.3
same,CLhep predicted,[8],7 mL/min/kg
same,CLhep predicted,[9],13 mL/min/kg
same,Time,[10],> 24 h
same,Activity,[11],Active
same,fraction unbound,[12],0.056
same,fraction unbound,[13],0.022
same,clearance,[14],19 mL/min/kg
same,half-life,[15],1.5 h
same,Cmax,[16],2700 nM
same,Vd,[17],1.6 L/kg
same,AUC(0-inf),[18],5.3 µM·h
same,Cmax,[19],1400 nM
same,Tmax,[20],1 h
same,bioavailability,[21],47%
same,Drug uptake(free),[22],0.008 µM
same,clearance,[23],7.5 mL/min/kg
same,half-life,[24],3.4 h
same,Cmax,[25],4000 nM
same,Vd,[26],1.2 L/kg
same,AUC(0-inf),[27],12 µM·h
same,Cmax,[28],1500 nM
same,Tmax,[29],4 h
same,bioavailability,[30],40%
same,half-life,[31],1.8 h
same,Cmax,[32],3900 nM
same,Vd,[33],1.1 L/kg
same,AUC,[34],21 µM·h
same,Cmax,[35],1200 nM
same,Tmax,[36],1.7 h
same,F,[37],37%
same,Activity,[38],Active
CNC(=O)N1CC(NC(=O)c2cnc(N)c3nc(-c4cccc(F)c4)ccc23)C1,IC50,[5],196 nM
same,"Papp at 1 h, 10 µM",[6],2.4 ×10⁻⁶ cm/s
same,"efflux ratio at 1 h, 10 µM",[7],1.1
same,CLhep predicted,[8],9 mL/min/kg
same,CLhep predicted,[9],32 mL/min/kg
Nc1ncc(C(=O)NC2CC(O)C2)c2ccc(-c3cccc(F)c3)cc12 (mixture of isomers),IC50,[1],41 nM
same,CLhep predicted,[2],14.9 mL/min/kg
same,Kp,[3],0.02
Nc1ncc(C(=O)NC2CNC2)c2ccc(-c3cccc(F)c3)cc12,CLhep predicted,[2],10.7 mL/min/kg
Nc1ncnc2ccc(-c3cccc(F)c3)cc12,CLhep predicted,[2],47.5 mL/min/kg
NC(=O)c1cnc(N)c2cc(-c3cccc(F)c3)ccc12,IC50,[1],18 nM
same,CLhep predicted,[2],40 mL/min/kg
Nc1ncc(C(=O)NC2CC2)c2ccc(-c3cccc(F)c3)nc12,IC50,[1],1.4 nM
same,IC50,[5],99 nM
same,"Papp at 1 h, 10 µM",[6],3.4 ×10⁻⁶ cm/s
same,"efflux ratio at 1 h, 10 µM",[7],0.74
same,CLhep predicted,[8],16 mL/min/kg
same,CLhep predicted,[9],78 mL/min/kg
CCC(=O)N1CC(NC(=O)c2cnc(N)c3nc(-c4cccc(F)c4)ccc23)C1,IC50,[1],3.5 nM
same,IC50,[5],79 nM
same,CLhep predicted,[8],5 mL/min/kg
same,CLhep predicted,[9],28 mL/min/kg
